Screening data as filed in PubChem.
HSV augment = HSV replication enhancement | HSV replication augmentation in cells, fold increase | maximum fold increase | hit rate 0.005% among 220,000 | AID 1956; in the data active = maximum fold increase above about 1.5; tested in PC3 cells
Lmaj promast = reduces viability of Leishmania major promastigotes; resazurin fluorescence viability; inhibition, % at 10 µM; hit rate 9% among 200,000; in the data active = inhibition above about 50%;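 also: promastigotes grown with compound for 44 hours at 28 °C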
bCat nuc transl = alters nuclear translocation of beta-catenin in HeLa cells. immunofluorescence imaging. nuclear translocation activity, % at 5 µM. hit rate 0.3% among 190,000. AID 1665;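 active = nuclear translocation activity above 50% at 5 µM, with a well cell count of 50 or more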;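 also: per-cell ratio of nuclear to cytoplasmic median beta-catenin stain intensity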
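Technique: fluorescence imaging of beta-catenin antibody stain plus DAPI / Material: human HeLa cell line / Incubation: compound treatment 24 h, 37°C, 5% CO2 / Read-out basis: % activation of per-cell nuclear versus cytoplasmic median beta-catenin signal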
MT stabilizer = microtubule stabilization, imaging screen; HeLa tubulin immunostaining HCS, 24 h; share of cells brighter than vehicle mean+2SD; % tubulin-high responders, % at 10 µM; hit rate 0.83% among 200,000;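 active = plate Z-score above 3 for both tubulin-high and condensed-nucleus cell shares, with cell loss under 80%, at 10 µM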;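 also: anti alpha tubulin signal scored within the nucleus-defined area of each cell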
Dynein transport = blocks dynein driven cargo transport along microtubules; 3617.4 mouse cells, GR-EGFP nuclear translocation imaging; test concentration mostly 20 µM; stimulated with dexamethasone, 1 µM; hits give low values; z-score, hits read low; hit rate 0.47% among 220,000;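 active = plate z-score of nuclear minus cytoplasmic receptor signal below a set negative limit, without overly bright fluorescence or cell loss, cut at about -3.5 in these data, passing the limit was not always enough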;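 also: z-score of nuclear minus cytoplasmic ring GR-EGFP intensity difference per well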
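Buffer or medium: tet-free medium with charcoal-stripped serum / Also added: dexamethasone agonist, 1.0 µM final, for 30 min / Timing: induction 48 h, compound 1 h, agonist 30 min / Measured by: high-content fluorescence imaging after fixation / Read-out: nuclear-to-cytoplasmic GR-EGFP distribution per well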
A number is an active result; n = inactive; x = no result shown; ! = repeats disagree. Compounds with a hit are over-represented: about 8.9% of the library has one in this group of screens.

SMILES	HSV augment	Lmaj promast	bCat nuc transl	MT stabilizer	Dynein transport
COc1ccc(N2C(=O)C3C(c4ccc(OC)cc4O)NC(Cc4ccccc4)(C(=O)O)C3C2=O)cc1 (stereo not given)	n	n	n	n	n
CCCCn1c(=N)n(CC(=O)c2ccc([N+](=O)[O-])cc2)c2ccccc21	n	81.3	n	n	n
COCCCN1C(=O)c2[nH]nc(-c3cc(C)cc(C)c3O)c2C1c1ccc(O)c(OC)c1 (stereo not given)	n	n	n	n	n
COc1cc(SC)ccc1C(=O)NCCOc1ccc(F)cc1	n	57.8	x	n	n
COc1ccc(CN2CCC(CO)(Cc3ccccc3C(F)(F)F)CC2)c(F)c1	n	76.6	n	n	n
CC(C)(C)C1CCC2(CC1)NC(=S)N(c1ccccc1)N2 (stereo not given)	n	58.4	n	n	n
CN(C)CCCN(C(=O)CCc1ccccc1)c1nc2ccc(Cl)cc2s1	n	87.5	n	n	n
O=C(Nc1ccc(S(=O)(=O)N2CCC(C(=O)NC3CCCCC3)CC2)cc1)c1ccco1	n	n	n	n	n
COc1ccc(/C=C/c2nc(N)nc(-c3ccccc3O)n2)cc1OC	n	92.5	n	n	n
COc1ccc(NC(=O)COC(=O)/C=C/c2ccc(OC)c(S(=O)(=O)N3CCOCC3)c2)cc1	n	57.1	n	n	n
CCOC(=O)c1ccc[n+](CC(=O)c2ccccc2)c1	n	n	n	n	n
COc1ccc(OC)c(NS(=O)(=O)c2cc(OC)ccc2OC)c1	n	86.9	n	n	n
CCOc1ccc(/C=C/C(=O)c2ccc(-c3ccccc3)cc2)cc1	n	n	n	n	n
O=C(N/N=C/c1cn(CCOc2ccccc2)c2ccccc12)c1ccncc1	n	n	n	n	n
O=C(N/N=C/c1c[nH]c2ccccc12)C1CC1c1ccccc1 (stereo not given)	n	n	n	n	n
COc1ccc2nc(NC(=O)CSc3nc(C)cc(C)n3)sc2c1	n	51	x	n	n
COc1cccc(-n2nc(C(=O)Nc3ccc4c(c3)OCO4)c3ccccc3c2=O)c1	n	n	x	n	n
CCNc1c2c(nc3ccccc13)CC(C)(C)CC2=O	n	58	n	n	n
CCc1ccc(-c2nn(-c3ccccc3)cc2C2SCC(=O)N2Cc2ccco2)cc1 (stereo not given)	x	98	n	n	n
Cc1ccc2cc(CN(Cc3ccc4c(c3)OCO4)Cc3nnnn3Cc3ccco3)c(=O)[nH]c2c1	n	76.7	n	n	n
CCc1ccccc1NC(=O)CN(C)C(=O)CSc1nnc(Nc2ccc(C)cc2)s1	n	72	n	n	n
COc1cccc(/C=N/NC(=O)c2ccc(=O)n(C)c2)c1O	n	81.0	n	n	n
CCOc1ccccc1NC(=O)CN(c1ccc(OC)cc1)S(=O)(=O)c1c(C)noc1C	n	n	n	17	n
Cc1ccc(C(=O)c2cc([N+](=O)[O-])ccc2N2CCOCC2)c(C)c1	n	n	135	n	n
Cc1cc(Br)ccc1NC(=S)Nc1cccc([N+](=O)[O-])c1	n	n	n	n	n
SMILES	HSV augment	Lmaj promast	bCat nuc transl	MT stabilizer	Dynein transport
COc1ccc(NC(=O)CSc2nnc(C3CCCCC3)n2-c2ccccc2)cc1	n	70	n	n	n
CCCCN(C(=O)NC(=O)Nc1ccccc1OCC)S(C)(=O)=O	n	n	n	n	n
O=C(NC1CCCCC1)N1CCN(C2CCCCC2)CC1	n	68.3	x	n	n
N#CCCn1nc(-c2ccccc2)cc1Nc1ccccc1NC(=O)c1cccs1	n	59	n	n	n
CCOC(=O)N1CCN(C(=O)COc2ccc(Cl)cc2)CC1	n	n	n	n	n
COc1ccc(S(=O)(=O)Nc2cccc(F)c2)cc1C	n	65.4	n	n	n
CCC1(c2ccccc2)NC(=O)N(CC#N)C1=O (stereo not given)	n	n	n	n	n
O=C1C(Cl)=C(Nc2ccc(O)cc2)C(=O)c2ccccc21	n	x	n	x	n
COc1ccc(CC2(CO)CCN(Cc3nc(C(C)C)cs3)CC2)cc1	n	91.2	n	n	n
O=C(NC1CCCCC1)N(Cc1cc2cc3c(cc2[nH]c1=O)OCCO3)C1CCCCC1	n	68.8	n	n	n
Cc1cc(C)c(-c2csc(NC(=O)c3cc([N+](=O)[O-])ccc3N3CCOCC3)n2)c(C)c1	n	79	x	n	n
COC(=O)C1=C[C@@H](C(=O)OC)C2C3=C(C(=O)C24CCCCC4)[C@H](C)n2c(=O)n(-c4ccccc4)c(=O)n2[C@@H]3C1 (stereo not given in full)	n	x	x	x	x
CCOc1cc(C(=O)Nc2cc(C)ccn2)cc(OCC)c1OCC	n	n	n	n	n
Cc1nn(-c2ccccc2)c(C)c1/C=N/NC(=O)c1cc(-c2ccc(Cl)s2)[nH]n1	n	n	119.4	15.5	n
O=c1cc(O)c2sc3nc(-c4ccccc4)cc(C(F)(F)F)c3c2[nH]1	n	n	n	n	n
